Bioassay records as filed in PubChem.
Rows were chosen to be rich in hits. Some 1.8% of all compounds tested hit in one or more screens of this group.
M4 antag: blocks acetylcholine activation of human M4 receptor. P08173. CHO-hM4 cells, ACh EC80, Fluo-8 calcium fluorescence. inhibition, % at 3 µM. 0.73% of 360,000 active;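 active means inhibition above its plate's cutoff, the mean inhibition of sample wells plus 3 SD, cut at about 27% in these data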
Target sequence (P08173 whole entry, looked up): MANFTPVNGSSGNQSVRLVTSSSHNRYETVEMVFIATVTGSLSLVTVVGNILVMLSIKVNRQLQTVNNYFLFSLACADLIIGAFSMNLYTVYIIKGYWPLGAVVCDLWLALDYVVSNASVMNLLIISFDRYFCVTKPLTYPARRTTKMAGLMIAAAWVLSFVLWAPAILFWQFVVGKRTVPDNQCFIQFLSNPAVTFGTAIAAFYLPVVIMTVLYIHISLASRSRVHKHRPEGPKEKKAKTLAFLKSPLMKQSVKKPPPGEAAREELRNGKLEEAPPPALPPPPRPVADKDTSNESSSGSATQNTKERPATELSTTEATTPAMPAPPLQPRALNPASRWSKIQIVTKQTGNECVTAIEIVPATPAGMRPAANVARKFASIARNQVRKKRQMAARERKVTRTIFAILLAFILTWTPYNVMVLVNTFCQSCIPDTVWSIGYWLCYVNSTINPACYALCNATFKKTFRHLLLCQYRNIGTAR
CHRM4 agonist: agonists of human muscarinic M4 receptor (CHRM4); CHO-K1 hM4/Gqi5, Fluo-8 calcium fluorescence; vehicle 0%, full acetylcholine response 100%; activation, % at 3 µM; 0.14% of 360,000 active; AID 624127;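 active means activation above the run mean over all test wells plus 3 SD, cut at about 32% in these data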;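 further: peak over basal fluorescence ratio per well then scaled between controls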
CHRM5 PAM: positive allosteric modulators of human muscarinic M5 receptor; P08912; CHO-K1 hM5, Fluo-8 calcium, ACh EC20 PAM; 0% = ACh EC20, 100% = ACh EC100; activation, % at 3 µM; 0.3% of 360,000 active; AID 624038;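 active means activation above the run cutoff, the mean activation of all test compounds plus 3 SD, cut at about 18% in these data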
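Assay system: CHO-K1 hM5 cells / Incubation: Fluo-8 loading 80 min at 37 °C plus 30 min room temperature / Technique: Fluo-8 calcium dye fluorescence, kinetic read / Repeats: single replicate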
CHRM5 agonist: agonists of human muscarinic M5 receptor (CHRM5); CHO-K1 hM5 cells, Fluo-8 calcium fluorescence; 0% DMSO wells, 100% maximal acetylcholine response; activation, % at 3 µM; 0.19% of 360,000 active; AID 624037;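 active means activation above the run's mean over test compounds plus 3 SD, cut at about 23% in these data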;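 further: signal is peak over basal fluorescence ratio across the kinetic read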
CHRM5 antagonist: antagonists of human muscarinic M5 receptor (CHRM5) | 0.59% of 360,000 active | P08912 | AID 624040 | CHO-hM5 cells, Fluo-8 calcium fluorescence, ACh EC80 | inhibition, % at 3 µM;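 active means inhibition above a per-plate cutoff, the mean of that plate's test compounds plus 3 SD, cut at about 27% in these data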
M4 PAM: potentiates acetylcholine response at human M4 receptor; 0.4% of 360,000 active; activation, % at 3 µM; CHO-K1 hM4/Gqi5, Fluo-8 calcium fluorescence, ACh EC20; 0% = ACh EC20, 100% = maximal ACh; AID 624126;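 active means activation above its plate's cutoff, the mean activation of sample wells plus 3 SD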
Numbers stand for hits.

Results for CSc1ccc(/C=N/NC(=O)CN2CCN(Cc3ccccc3Cl)CC2)cc1 ?
M4 antag: inactive; CHRM4 agonist: inactive; CHRM5 PAM: inactive; CHRM5 agonist: inactive; CHRM5 antagonist: inactive; M4 PAM: inactive

How did Cc1cc(NC2CCCCC2)nc(NCc2ccccc2)n1 do in these assays?
M4 antag: inactive; CHRM4 agonist: inactive; CHRM5 PAM: inactive; CHRM5 agonist: inactive; CHRM5 antagonist: 30; M4 PAM: inactive

Results for COc1ccc(-c2c[n+](CC(=O)OC3CC(C)CCC3C(C)C)c3n2CCC3)cc1 (stereo unspecified) ?
M4 antag: 34; CHRM4 agonist: inactive; CHRM5 PAM: inactive; CHRM5 agonist: inactive; CHRM5 antagonist: 65; M4 PAM: inactive

Results for CCN1/C(=C/C=C/c2oc3ccc(-c4ccccc4)cc3[n+]2CC)Oc2ccc(-c3ccccc3)cc21 ?
M4 antag: 99; CHRM4 agonist: active; CHRM5 PAM: inactive; CHRM5 agonist: active; CHRM5 antagonist: 102; M4 PAM: inactive

Results for Cc1cc(NC(=O)CCCN2C(=O)c3cccc4cccc(c34)C2=O)no1 ?
M4 antag: inactive; CHRM4 agonist: inactive; CHRM5 PAM: inactive; CHRM5 agonist: inactive; CHRM5 antagonist: inactive; M4 PAM: 19

How did CC1CCCN(c2ccc(C(=O)OCn3nnc4ccccc4c3=O)cc2[N+](=O)[O-])C1 (stereo unspecified) do in these assays?
M4 antag: inactive; CHRM4 agonist: inactive; CHRM5 PAM: inactive; CHRM5 agonist: inactive; CHRM5 antagonist: inactive; M4 PAM: inactive

What do the screens show for `Cn1c(N)c(C(=O)COC(=O)/C=C/c2ccc(Cl)cc2Cl)c(=O)n(C)c1=O`?
M4 antag: inactive; CHRM4 agonist: inactive; CHRM5 PAM: inactive; CHRM5 agonist: inactive; CHRM5 antagonist: inactive; M4 PAM: inactive

What do the screens show for `CC(C)(C)n1nnnc1C(c1ccccc1OC(F)(F)F)N1CCN(C/C=C/c2ccccc2)CC1` (stereo unspecified)?
M4 antag: inactive; CHRM4 agonist: inactive; CHRM5 PAM: inactive; CHRM5 agonist: inactive; CHRM5 antagonist: inactive; M4 PAM: inactive

How did CSc1cc(C)nc(N(C)C(C)=O)n1 do in these assays?
M4 antag: inactive; CHRM4 agonist: inactive; CHRM5 PAM: inactive; CHRM5 agonist: inactive; CHRM5 antagonist: inactive; M4 PAM: 19.1

Results for C[N+]1(CCCOC(=O)C2(c3ccccc3)CCCC2)CCOCC1 ?
M4 antag: 78; CHRM4 agonist: inactive; CHRM5 PAM: inactive; CHRM5 agonist: inactive; CHRM5 antagonist: 87; M4 PAM: inactive

Results for Cc1noc(C)c1S(=O)(=O)Nc1ccc2c(c1)CC(=O)N([C@H](C)CO)C[C@H](C)[C@H](CN(C)S(=O)(=O)c1ccc(F)cc1)O2 ?
M4 antag: 58.9; CHRM4 agonist: inactive; CHRM5 PAM: inactive; CHRM5 agonist: inactive; CHRM5 antagonist: inactive; M4 PAM: inactive

Results for CN(C)CCCC1(O)c2ccccc2CCc2ccccc21 ?
M4 antag: inactive; CHRM4 agonist: inactive; CHRM5 PAM: inactive; CHRM5 agonist: inactive; CHRM5 antagonist: inactive; M4 PAM: inactive

How did Cc1cc(NC(=O)CSc2nnnn2-c2ccc(C)c(Cl)c2)no1 do in these assays?
M4 antag: inactive; CHRM4 agonist: inactive; CHRM5 PAM: inactive; CHRM5 agonist: inactive; CHRM5 antagonist: inactive; M4 PAM: inactive

How did COCCN(C)Cc1nc(C(c2ccccc2)c2ccccc2)no1 do in these assays?
M4 antag: inactive; CHRM4 agonist: inactive; CHRM5 PAM: inactive; CHRM5 agonist: inactive; CHRM5 antagonist: inactive; M4 PAM: inactive

Results for CCOC(=O)c1ccc(NC(=O)CSc2nc3ncccc3[nH]2)cc1 ?
M4 antag: inactive; CHRM4 agonist: inactive; CHRM5 PAM: inactive; CHRM5 agonist: inactive; CHRM5 antagonist: inactive; M4 PAM: inactive

How did c1sc2[n+](c1C13CC4CC(CC(C4)C1)C3)CCS2 do in these assays?
M4 antag: 34; CHRM4 agonist: inactive; CHRM5 PAM: inactive; CHRM5 agonist: inactive; CHRM5 antagonist: inactive; M4 PAM: inactive

How did C=CC(=O)N=c1sc2ccccc2n1-c1ccccc1 do in these assays?
M4 antag: inactive; CHRM4 agonist: inactive; CHRM5 PAM: inactive; CHRM5 agonist: inactive; CHRM5 antagonist: inactive; M4 PAM: inactive

What do the screens show for `COC(=O)C1=C(C)NC2=C(C(=O)CCC2)C1c1ccc(-c2ccsc2C(=O)OC)o1` (stereo unspecified)?
M4 antag: inactive; CHRM4 agonist: 37; CHRM5 PAM: inactive; CHRM5 agonist: inactive; CHRM5 antagonist: inactive; M4 PAM: inactive

What do the screens show for `CC1Cc2ccccc2N1C(=O)CN1CCCCC1` (stereo unspecified)?
M4 antag: inactive; CHRM4 agonist: inactive; CHRM5 PAM: inactive; CHRM5 agonist: inactive; CHRM5 antagonist: inactive; M4 PAM: inactive

How did CC(=O)Nc1ccc(S(=O)(=O)N(C)CC(=O)N2CCN(C(=O)c3ccco3)CC2)cc1 do in these assays?
M4 antag: inactive; CHRM4 agonist: inactive; CHRM5 PAM: inactive; CHRM5 agonist: inactive; CHRM5 antagonist: inactive; M4 PAM: inactive

Results for COc1ccc(-c2csc(N(CCCN(C)C)C(=O)c3ccccc3F)n2)cc1 ?
M4 antag: inactive; CHRM4 agonist: inactive; CHRM5 PAM: inactive; CHRM5 agonist: inactive; CHRM5 antagonist: inactive; M4 PAM: inactive

How did O=C(COC(=O)C1(c2ccccc2)CCCC1)N1CCNC1=O do in these assays?
M4 antag: inactive; CHRM4 agonist: inactive; CHRM5 PAM: inactive; CHRM5 agonist: inactive; CHRM5 antagonist: inactive; M4 PAM: inactive

Results for CC(C)(C)C(=O)Nc1nc2c(c(=O)[nH]1)CCCC2 ?
M4 antag: inactive; CHRM4 agonist: inactive; CHRM5 PAM: inactive; CHRM5 agonist: inactive; CHRM5 antagonist: inactive; M4 PAM: 21

How did COC(=O)c1cc(S(=O)(=O)N2CCOCC2)ccc1Sc1ccccc1N do in these assays?
M4 antag: inactive; CHRM4 agonist: inactive; CHRM5 PAM: inactive; CHRM5 agonist: inactive; CHRM5 antagonist: inactive; M4 PAM: 22

How did COc1cccc(CNC(=O)CCC(=O)N2CCOCC2)c1 do in these assays?
M4 antag: inactive; CHRM4 agonist: inactive; CHRM5 PAM: inactive; CHRM5 agonist: inactive; CHRM5 antagonist: inactive; M4 PAM: inactive

What do the screens show for `CC(=O)c1sc(NC(=O)CCS(=O)(=O)c2ccc(F)cc2)nc1C`?
M4 antag: inactive; CHRM4 agonist: inactive; CHRM5 PAM: inactive; CHRM5 agonist: inactive; CHRM5 antagonist: inactive; M4 PAM: inactive

Results for COC(=O)c1ccc(CN2CCC(Oc3ccc(C(=O)N4CCCCC4)cc3)CC2)cc1 ?
M4 antag: 62; CHRM4 agonist: inactive; CHRM5 PAM: inactive; CHRM5 agonist: inactive; CHRM5 antagonist: inactive; M4 PAM: inactive
